Measured values from ChEMBL document CHEMBL1146076, “Identification of potent and selective inhibitors of PDGF receptor autophosphorylation” (J Med Chem, 2006).

Assays:
[1] = molecular target: Platelet-derived growth factor receptor alpha (Homo sapiens, UniProt P16234); experiment: Inhibition of PDGFR alpha phosphorylation in G292 cell; type: functional, cell-based
Summary of the method: (§1)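 Cell-based ELISA on intact cells: PDGFR-α in G292 cells, c-kit in M07e cells, both quiesced in 0.1% FBS medium. Serial compound concentrations were added for 1 h at 37 °C, then 50 ng/mL PDGF-AA (G292) or SCF (M07e) was added. Lysates were captured on anti-phosphotyrosine (PY-20) plates overnight at 4 °C. Detection used anti-PDGFR-α or anti-c-kit plus HRP, read at A450. IC50 is the mean of two tests.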

[2] = molecular target: Mast/stem cell growth factor receptor Kit (Homo sapiens, UniProt P10721); experiment: Inhibition of c-kit receptor phosphorylation in M07e cell; type: functional, cell-based; summary of the method: as §1
Sequence of Mast/stem cell growth factor receptor Kit (P10721 whole entry): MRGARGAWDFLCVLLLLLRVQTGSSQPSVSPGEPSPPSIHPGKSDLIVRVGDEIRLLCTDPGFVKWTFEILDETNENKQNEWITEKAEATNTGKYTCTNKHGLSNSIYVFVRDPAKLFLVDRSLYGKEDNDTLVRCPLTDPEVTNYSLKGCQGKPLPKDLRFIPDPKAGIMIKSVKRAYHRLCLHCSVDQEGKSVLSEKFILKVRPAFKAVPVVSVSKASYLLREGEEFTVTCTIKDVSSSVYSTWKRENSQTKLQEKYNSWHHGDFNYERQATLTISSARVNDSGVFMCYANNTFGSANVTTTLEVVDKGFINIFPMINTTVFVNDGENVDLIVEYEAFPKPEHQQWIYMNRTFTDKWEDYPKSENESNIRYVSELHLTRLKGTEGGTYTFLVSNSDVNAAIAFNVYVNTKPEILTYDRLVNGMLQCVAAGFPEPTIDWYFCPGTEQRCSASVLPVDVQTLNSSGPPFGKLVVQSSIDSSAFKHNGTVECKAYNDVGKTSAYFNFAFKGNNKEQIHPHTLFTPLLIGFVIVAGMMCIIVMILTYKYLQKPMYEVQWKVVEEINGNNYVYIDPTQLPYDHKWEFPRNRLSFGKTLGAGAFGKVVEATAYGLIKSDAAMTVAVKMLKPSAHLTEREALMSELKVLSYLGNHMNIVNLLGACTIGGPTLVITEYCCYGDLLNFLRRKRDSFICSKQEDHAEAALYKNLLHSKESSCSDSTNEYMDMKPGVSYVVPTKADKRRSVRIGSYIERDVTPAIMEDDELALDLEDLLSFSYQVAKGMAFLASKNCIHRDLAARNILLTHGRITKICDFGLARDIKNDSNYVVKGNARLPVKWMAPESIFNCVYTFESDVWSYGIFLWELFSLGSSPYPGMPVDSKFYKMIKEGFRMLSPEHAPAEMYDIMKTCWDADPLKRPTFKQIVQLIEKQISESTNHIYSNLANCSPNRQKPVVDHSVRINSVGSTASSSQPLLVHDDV

Sequence of Platelet-derived growth factor receptor alpha (P16234 whole entry): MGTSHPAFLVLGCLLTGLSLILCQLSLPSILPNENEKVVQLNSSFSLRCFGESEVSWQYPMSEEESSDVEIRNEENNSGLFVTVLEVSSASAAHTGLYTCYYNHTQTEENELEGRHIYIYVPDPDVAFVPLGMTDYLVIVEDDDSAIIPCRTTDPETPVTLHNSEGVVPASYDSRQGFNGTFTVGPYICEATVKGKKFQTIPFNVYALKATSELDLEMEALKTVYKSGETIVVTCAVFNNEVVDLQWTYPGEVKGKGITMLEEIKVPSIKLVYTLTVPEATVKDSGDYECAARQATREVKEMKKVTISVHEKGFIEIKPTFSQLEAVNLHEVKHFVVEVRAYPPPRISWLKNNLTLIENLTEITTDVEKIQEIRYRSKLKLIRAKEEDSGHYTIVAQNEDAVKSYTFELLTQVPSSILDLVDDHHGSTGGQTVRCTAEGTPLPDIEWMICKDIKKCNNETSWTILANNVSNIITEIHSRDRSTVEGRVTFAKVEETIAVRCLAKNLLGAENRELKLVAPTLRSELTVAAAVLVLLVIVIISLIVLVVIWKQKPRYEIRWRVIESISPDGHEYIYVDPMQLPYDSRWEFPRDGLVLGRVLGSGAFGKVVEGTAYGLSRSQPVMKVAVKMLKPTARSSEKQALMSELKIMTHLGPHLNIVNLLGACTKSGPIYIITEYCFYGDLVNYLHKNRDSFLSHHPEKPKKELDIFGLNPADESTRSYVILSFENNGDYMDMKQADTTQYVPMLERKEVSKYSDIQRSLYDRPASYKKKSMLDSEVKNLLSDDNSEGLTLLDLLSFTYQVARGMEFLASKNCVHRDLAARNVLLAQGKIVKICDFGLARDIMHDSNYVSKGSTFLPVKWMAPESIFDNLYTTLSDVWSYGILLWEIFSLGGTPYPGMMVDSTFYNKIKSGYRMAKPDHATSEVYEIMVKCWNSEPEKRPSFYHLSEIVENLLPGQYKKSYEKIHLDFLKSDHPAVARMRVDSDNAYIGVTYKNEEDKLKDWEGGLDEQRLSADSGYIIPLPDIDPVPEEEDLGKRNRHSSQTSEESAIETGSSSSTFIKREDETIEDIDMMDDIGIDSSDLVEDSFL

## COc1cc2nccc(Oc3ccc(NC(=S)NC(=O)c4ccccc4Cl)cc3)c2cc1OC
[1]
  IC50: 0.005 µM

## COc1cc2nccc(Oc3ccc(NC(=S)NC(=O)C4CCCCC4)cc3)c2cc1OC
[1]
  IC50: 0.015 µM

## COc1cc2ncnc(Oc3ccc(NC(=O)NCCC4CCCCC4)cc3)c2cc1OC
[1]
  IC50: 0.009 µM
[2]
  IC50: < 0.03 µM

## COc1cc2ncnc(Oc3ccc(NC(=S)NCc4ccccc4)cc3)c2cc1OC
[1]
  IC50: 0.046 µM
[2]
  IC50: 0.303 µM

## COc1cc2ncnc(Oc3ccc(NC(=O)NC4CCCCC4)cc3)c2cc1OC
[1]
  IC50: 0.007 µM
[2]
  IC50: 0.027 µM

## COc1cc2nccc(Oc3ccc(NC(=S)NC4CCCCC4)cc3)c2cc1OC
[1]
  IC50: 0.04 µM
[2]
  IC50: 0.069 µM

## COc1cc2nccc(Oc3ccc(NC(=O)NC4CCCCC4)cc3)c2cc1OC
[1]
  IC50: 0.012 µM
[2]
  IC50: 0.022 µM

## COc1cc2nccc(Oc3ccc(NC(=S)NC(=O)c4ccccc4)cc3)c2cc1OC
[1]
  IC50: 0.008 µM

## COc1cc2nccc(Oc3ccc(NC(=O)Oc4ccccc4)cc3)c2cc1OC
[1]
  IC50: 0.005 µM

## COc1cc2ncnc(Oc3ccc(NC(=S)NCC4CCCCC4)cc3)c2cc1OC
[1]
  IC50: 0.037 µM
[2]
  IC50: 0.153 µM

## COc1cc2nccc(Oc3ccc(NC(=O)OCCC4CCCCC4)cc3)c2cc1OC
[1]
  IC50: 0.018 µM
[2]
  IC50: 0.08 µM

## COc1cc2nccc(Oc3ccc(NC(=O)NCCC4CCCCC4)cc3)c2cc1OC
[1]
  IC50: 0.006 µM
[2]
  IC50: < 0.03 µM
